Compound activity deposited in PubChem BioAssay by several laboratories.
SR-BI uptake up: enhances SR-BI lipid uptake from DiI-HDL | CHO ldlA[mSR-BI] cells, DiI-HDL uptake fluorescence, 3 h; 100 = double the neutral-control signal | activation, % at 12.5 µM | 0.096% of 320,000 active;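 active = mean replicate activation of at least 60% and every replicate at or above 60%; inconclusive = mean or all-replicate condition met, but not both; inactive = mean below 60% and not all replicates reaching 60%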
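Test system: SR-BI-overexpressing, LDLR-lacking CHO cells. Measured by: DiI fluorescence, bottom read. Medium: Ham's F12 with 0.5% BSA, HEPES 25 mM, pH 7.4. Timing: 3 h uptake period with compound, 37 °C.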
dFosB act-1: enhances mouse delta FosB homodimer DNA binding; P13346; purified delta FosB, TAMRA-CDK5 oligo fluorescence polarization; percent of positive-control signal above neutral wells; activation, % at 25 µM; 0.99% of 340,000 active; AID 493131;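 active = mean activation above about 17%, with every replicate also reaching it, limit read from the data, passing the limit was not always enough; inconclusive = only one of the two conditions met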
PKA-R2B act: activates the human PKA-R2B holoenzyme complex; PKA-R2B holoenzyme dissociation, Cy5-IP20 fluorescence polarization; R2B truncated from residue 108, S112A mutant; 0% DMSO only, 100% 113 µM cGMP; activation, % at 11.4 µM; 0.079% of 340,000 active; AID 504700;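 active = activation above a cutoff set at the mean over all compounds plus 3 SD, cut at about 18% in these data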;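 also: higher means more holoenzyme dissociation and a rise in polarization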
SR-BI DiI inh: blocks mouse SR-BI lipid uptake from DiI-HDL. Q61009. ldlA[mSR-BI] CHO cells, DiI-HDL uptake fluorescence, 3 h. inhibition, % at 12.5 µM. 0.96% of 320,000 active. AID 488896;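 active = mean replicate inhibition of at least 70% and a set share of replicates each scoring 70 or more; inconclusive = meets just one of the two criteria; inactive = fails both criteria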
Target sequence (Q61009 whole entry, looked up): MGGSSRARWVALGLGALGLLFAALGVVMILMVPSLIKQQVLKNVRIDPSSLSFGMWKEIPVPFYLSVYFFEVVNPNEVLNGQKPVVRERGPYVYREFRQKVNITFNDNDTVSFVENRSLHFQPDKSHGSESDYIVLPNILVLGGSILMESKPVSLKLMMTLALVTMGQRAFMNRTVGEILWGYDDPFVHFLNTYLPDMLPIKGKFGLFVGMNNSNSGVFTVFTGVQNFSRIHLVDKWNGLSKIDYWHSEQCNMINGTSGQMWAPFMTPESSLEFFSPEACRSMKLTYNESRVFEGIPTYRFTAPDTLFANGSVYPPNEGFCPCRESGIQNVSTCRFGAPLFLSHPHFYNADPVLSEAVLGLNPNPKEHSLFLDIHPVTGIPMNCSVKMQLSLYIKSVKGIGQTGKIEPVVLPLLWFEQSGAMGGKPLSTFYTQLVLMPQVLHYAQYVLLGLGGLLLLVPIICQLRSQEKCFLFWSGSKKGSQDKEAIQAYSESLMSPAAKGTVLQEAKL
CDK5 p35 inh: inhibitors of human CDK5/p35 kinase. Recombinant CDK5/p35, ADP-Glo luminescence, 60 min. inhibition, % at 10 µM. 0.01% of 330,000 active;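 active = highest replicate inhibition of at least 50% and at least 75% of replicates reaching 50%; inconclusive = only one of the two criteria met; inactive = both criteria failed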
PKA-R1A activ: PKA-R1A complex activation; P00514+P68181; activation, % at 11.4 µM; PKA-R1A dissociation, Cy5-IP20 fluorescence polarization; scaled: DMSO 0%, 113 µM cGMP 100%; 0.083% of 340,000 active; AID 504707;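 active = percent activation above the mean of all tested compounds plus 3 SD, cut at about 19% in these data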;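 also: higher means more PKAc released from R1A so a rise in polarization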
dFosB act-2: enhances mouse delta FosB homodimer binding to DNA | shares compounds with dFosB act-1 | purified delta FosB, TAMRA-CDK5 oligo fluorescence polarization; normalised: neutral wells 0, positive control 100 | activation, % at 24.9 µM | 2,400 tested, under 10 active | AID 588690;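 active = highest replicate activation at or above 34% and every replicate reaching that threshold; inconclusive = meets only one of the two criteria; inactive = meets neither criterion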;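 also: higher polarization means more probe DNA bound by delta FosB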
Each line names hits and unclear results; the compound was inactive in the other large screens (follow-up assays come after a bar, where shown). This is a sample that favours compounds with a hit; in the whole collection about 2.1% have one here.

CCn1c(SCC(=O)Nc2nccs2)nnc1-c1cc2cccc(OC)c2o1	none
CC(C)(C)NC(=O)C[C@H]1C[C@H](C(=O)N2CCOCC2)[C@@]2(C)c3[nH]c4ccc(Cl)cc4c3CCN2C1=O	none
Cc1ccc2nc3c(c(Nc4ccc5c(c4)OCCO5)c2c1)CCC3	dFosB act-1 30 | dFosB act-2 inactive
COc1ccc(/C=C/C(=O)OCC(=O)c2ccc[nH]2)cc1	none
Nc1nc(SCC(=O)NCc2ccc(F)cc2)[nH]c(=O)c1NC(=O)c1ccc(Cl)cc1	dFosB act-1 33.0 | dFosB act-2 inactive
CCCCn1c(N)c(N(CCC(C)C)C(=O)c2cccc(N3C(=O)c4ccccc4C3=O)c2)c(=O)[nH]c1=O	dFosB act-1 22 | dFosB act-2 inactive
COc1cc2c(cc1OC)C(c1ccc(-c3cc(Cl)ccc3Cl)o1)=NCC2	SR-BI DiI inh inconclusive
COC(=O)c1c(NC(=O)c2cccc([N+](=O)[O-])c2)sc(C(N)=O)c1C	dFosB act-1 29 | dFosB act-2 inactive
CCOc1ccc2nc(N(CCN(C)C)C(=O)c3ccc4c(c3)CCCC4)sc2c1	dFosB act-1 29.9 | dFosB act-2 inactive
CC(C)C[C@H]1CNC(=S)N1CC1CCCN1C[C@H](CC(C)C)N1C[C@H](Cc2ccc(O)cc2)N(CC2CCCCCC2)C1=S (some centres not stated)	dFosB act-1 23.3 | dFosB act-2 inactive
N#C/C(=C\c1cccc(O)c1)c1nc2ccccc2o1	none
Cc1ccc(C)c(S(=O)(=O)N2CCN(C(=O)C3CCN(c4ncnc5sc(C)c(C)c45)CC3)CC2)c1	none
Cc1ccc(C)c(NC(=O)Cc2nc(CNCC(C)C)cs2)c1	none
NS(=O)(=O)c1ccc(NC(=O)CSc2nc3ccccc3nc2N2CCOCC2)cc1	none
COc1ccc(-c2noc(CNS(=O)(=O)c3ccc(NC(C)=O)cc3)n2)cc1	none
CCN(CC)CCN(C(=O)c1ccc2ccccc2c1)c1nc2ccc(OC)cc2s1	dFosB act-1 26.3 | dFosB act-2 inactive
O=C(O)COc1ccc(NC(=O)c2ccc(NC(=O)c3ccco3)cc2)cc1	none
CCC(C)c1ccc(NC(=S)NCc2ccccc2OC)cc1 (configuration not stated)	none
CCOc1ccccc1C(=O)Oc1cc(C)[nH]c(=O)c1[N+](=O)[O-]	none
CN(C)S(=O)(=O)c1cccc(C(=O)OCC(=O)c2ccc3c(c2)NC(=O)CO3)c1	none
O=c1[nH]c2cc3c(cc2cc1C(c1nnnn1Cc1ccccc1)N1CCCCCC1)OCCO3 (configuration not stated)	dFosB act-1 28 | dFosB act-2 inactive
O=C(N/N=C/c1cccnc1)c1cccc(Cl)c1	none
O=C(NCc1ccc2c(c1)OCO2)C(=O)NCC1OCCN1S(=O)(=O)c1ccccc1 (configuration not stated)	none
CCn1c(N)c(C(=O)NCc2cccnc2)sc1=S	none
Cc1cc([N+](=O)[O-])c(C)cc1-c1ccc(/C=N/NC(=O)Cn2nnnc2N)o1	dFosB act-1 33.1 | dFosB act-2 inactive
CCC(C)c1ccc(S(=O)(=O)N2CCN(S(=O)(=O)c3ccc(NC(C)=O)cc3)CC2)cc1 (configuration not stated)	dFosB act-1 80.5 (no result: SR-BI uptake up, SR-BI DiI inh) | dFosB act-2 inactive
Nc1nonc1-n1nnc(C(=O)N/N=C/c2ccc(F)cc2)c1-c1cccs1	dFosB act-1 55 | dFosB act-2 inactive
Cc1sc2nc(SCC(=O)Nc3ccc(S(N)(=O)=O)cc3)[nH]c(=O)c2c1C	dFosB act-1 101 | dFosB act-2 inactive
O=C(CN(Cc1ccc(Cl)cc1)C(=O)CN1C(=O)COc2ccccc21)NC1CCCC1	dFosB act-1 29 (no result: SR-BI uptake up, SR-BI DiI inh) | dFosB act-2 inactive
CC(C)[C@H](NC(=O)c1ccccc1)C(=O)OCC(=O)N1CCCc2ccccc21	none
O=C(Cn1nnc(-c2ccc(F)cc2)n1)Nc1ccc2c(c1)OCCO2	dFosB act-1 36 | dFosB act-2 inactive
O=C1COc2ccc(C(=O)COC(=O)c3sc4ccccc4c3Cl)cc2N1	dFosB act-1 93.8 | dFosB act-2 inactive
